Reference: ChEMBL document CHEMBL4033794, “Discovery of Trifluoromethyl Glycol Carbamates as Potent and Selective Covalent Monoacylglycerol Lipase (MAGL) Inhibitors for Treatment of Neuroinflammation” (J Med Chem, 2018)
Active and inactive are the calls of the source. No cut-off for these calls is given here.

How the values were obtained:
[1] = Plasma clearance in Wistar Hannover rat at 1 mg/kg, iv administered as bolus dose via jugular vein cannula measured up to 24 hrs post dose by HPLC-MS/MS analysis; type: ADME, organism-based
Procedure, shortened: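 Rats (n = 2) given 1 mg/kg IV bolus via jugular vein cannula, solution in 3% DMA/10% Solutol HS15/10% Miglyol/77% of 20% SBECD in water, 1 mL/kg. Carotid cannula blood pre-dose and 0.083–24 h; plasma by HPLC-MS/MS; non-compartmental analysis.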

Mus musculus = test: Anti-inflammatory activity in C57BL6J mouse assessed as reduction in LPS-induced TNFalpha levels in brain at 1 mg/kg, sc administered 30 mins after LPS challenge measured at 4 hrs post LPS challenge; type: functional, organism-based
Procedure, shortened: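 LPS 20 mg/kg IP or saline, then 1 mg/kg SC compound or vehicle at 30 min; hemi-brains taken at 4 h, homogenized in PBS with protease inhibitors, spun 100,000 rcf 45 min at 4°C; IL-1β and TNFα measured by Meso Scale electrochemiluminescence panel, with protein measured by BCA.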

[2] = Intrinsic clearance in human hepatocytes in presence of CYP inhibitor ABT; type: ADME, cell-based, Hepatocyte; conditions: with ABT (CYP inhibitor), concentration not stated, read-out: CLH
Procedure, shortened: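 Cryopreserved human hepatocyte substrate-depletion assay run with ABT present; scaled intrinsic clearance in mL/min/kg.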

Structure (SMILES): O=C(O[C@H](CO)C(F)(F)F)N1C[C@@H]2[C@H](C1)[C@H]2c1ccn(-c2ccc(F)cc2)n1
- clearance [1]: 61 mL/min/kg
- Activity (Mus musculus): Active
- CLint scaled [2]: 37 mL/min/kg
